Most compounds without a hit are left out; they make up all but 2% or so of the library.
NR2E3 ag-1: NR2E3 (human) agonism; inhibition of corepressor binding, % at 4.78 µM; Q9Y5X4; 0.12% of 320,000 active; GST-NR2E3/biotin-RetCOR TR-FRET, 1536-well;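 active = percent inhibition above the cutoff of mean plus 3 SD of all tested compounds, set per screening campaign, cut at about 20% in these data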
Target sequence (Q9Y5X4 whole entry, looked up): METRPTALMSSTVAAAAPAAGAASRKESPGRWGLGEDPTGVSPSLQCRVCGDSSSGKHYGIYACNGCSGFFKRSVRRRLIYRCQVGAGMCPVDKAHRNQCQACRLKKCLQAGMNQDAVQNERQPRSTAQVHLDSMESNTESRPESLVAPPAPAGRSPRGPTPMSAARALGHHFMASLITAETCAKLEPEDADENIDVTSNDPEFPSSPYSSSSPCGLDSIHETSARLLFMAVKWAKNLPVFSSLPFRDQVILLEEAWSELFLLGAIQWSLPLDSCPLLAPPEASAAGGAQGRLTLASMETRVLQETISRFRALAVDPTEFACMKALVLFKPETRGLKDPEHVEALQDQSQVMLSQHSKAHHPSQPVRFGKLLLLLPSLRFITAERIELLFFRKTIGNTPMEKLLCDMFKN
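Material – GST-tagged NR2E3 plus biotinylated RetCOR corepressor · Quantity – NR2E3 fusion 1.35 nM · Times – 5 h incubation at 4 °C · Medium – pH 7.5 Tris-based buffer · Technique – TR-FRET, Eu(K)-anti-GST donor, streptavidin-D2 acceptor, ex 340, em 617/671 nm · Benchmarks – high control biotin, low control 0.6% DMSO · Format – 1536-well plates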
Myeloid diff MLP: compounds promoting myeloid differentiation; calls only at 10 µM; ER-HoxA9 myeloid progenitors, lysozyme-GFP differentiation, flow cytometry; 1% of 360,000 active;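 active = normalized GFP-positive differentiation at or above the plate's own cutoff, the solvent-only control mean plus 3 SD; inconclusive = no clear call, values can overlap the other calls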;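 note: cells exposed to compound for four days before flow analysis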
T cell HTS: T cell immune modulation candidate. 2C CD8+ T cell-vesicle binding, flow cytometry; active compounds read low. response (vesicle binding), % at 7 µM. 0.068% of 330,000 active. AID 2052;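 active = response, share of CD8 T cells binding vesicles, and their 90th percentile fluorescence all below set limits, cut at about 80% in these data, passing the limit was not always enough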;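 note: values below 100% mean blocked vesicle binding to the CD8+ T cells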
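Assay system: 2C TCR transgenic mouse naive CD8+ T cells, MACS-purified | Read-out: CD8+ gate FL2 mean fluorescence as % of same-row positive control | Signal: High-throughput flow cytometry with anti-B7-1 and anti-CD8 staining | Timing: Binding step 1.5 h, 37 °C, antibody labelling 20 min, ice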
FXN GAA850 act: activators of GAA850 frataxin (FXN) promoter; HEK293 lucGAA850 FXN promoter luciferase reporter, 24 h; percent of 10 µM SAHA response; activation, % at 6 µM; 0.56% of 360,000 active; AID 540364;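 active = activation above the average of all compounds screened plus 3 SD, cutoff fixed separately per campaign, cut at about 7.5% in these data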
NR2E3 ag-2: agonists of human NR2E3 nuclear receptor. Q9Y5X4. CHO-S Gal4-NCOR/VP16-NR2E3 two-hybrid, luciferase. inhibition of corepressor binding, % at 3.98 µM. 0.35% of 360,000 active. AID 602229;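 active = inhibition above the mean of all tested compounds plus 3 SD, cut at about 70% in these data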;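 note: higher means lower luciferase signal from less NR2E3 corepressor binding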
GAA30 counter: counter-screen for GAA850 frataxin promoter activators: GAA30 promoter activation. shares compounds with FXN GAA850 act. activation, % at 6 µM. HEK293 lucGAA30 FXN promoter luciferase, 24 h; DMSO = 0%, 5 µM ipriflavone = 100%. 66% of 1,900 active;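 active = mean activation above the mean of solvent-only control wells plus 3 SD, cut at about 22% in these data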;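 note: counterscreen of GAA850 promoter hits where activity marks nonselective or luminescence artifacts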
GAA850 confirm: GAA850 FXN promoter activation confirmation. 86% of 1,900 active. activation, % at 6 µM. AID 588351. HEK293 lucGAA850 FXN promoter luciferase reporter, 24 h; 100% = activation by SAHA. shares compounds with FXN GAA850 act;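 active = mean activation above a set limit taken from the primary screen, cut at about 8% in these data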
Each line names hits and unclear results; the compound was inactive in the other large screens (follow-up assays come after a bar, where shown).

Cc1ccc2sc(NC(=O)CSc3nc(C)cc(C)c3C#N)nc2c1	none
Cc1ccc(NS(=O)(=O)c2ccc3c(c2)NC(=O)CCS3)c(C)c1	none
S=C(Nc1ccccn1)c1ccccn1	T cell HTS 12, FXN GAA850 act 15 | GAA30 counter 104 | GAA850 confirm 43
Cc1n[nH]c(=S)n1/N=C/c1cccc(OCc2ccccc2)c1	none
Cc1ccc(-c2nnn(CC(=O)N(CC3CCCO3)C(C(=O)NC3CCCCC3)c3ccc(F)cc3)n2)o1 (stereo not given)	FXN GAA850 act 8.3 | GAA30 counter 22 | GAA850 confirm 8.4
Cc1cc(C)c2c(N)c(C(=O)Nc3ccc([N+](=O)[O-])cc3)sc2n1	FXN GAA850 act 9.4 | GAA30 counter 98 | GAA850 confirm 32
Cc1ccc(-n2ncc3c2CCCC3NC(=O)CCCN2CCCC2=O)cc1C (stereo not given)	none
CC1(Cc2ccccc2OC(F)(F)F)C(=O)Nc2ccc(-c3ccsc3)cc21 (stereo not given)	FXN GAA850 act 9.6 (no result: NR2E3 ag-1, T cell HTS) | GAA30 counter inactive | GAA850 confirm inactive
COc1cccc(C(=O)Nc2nnc(-c3ccccc3)s2)c1	FXN GAA850 act 8.0 (no result: NR2E3 ag-1) | GAA30 counter 80 | GAA850 confirm 35
CC(C)c1ccc(NC(=O)N2CCc3ccccc3C2)cc1	FXN GAA850 act 9.0 | GAA30 counter 113 | GAA850 confirm 32
Cc1cc(C(O)c2ncc(-c3ccc(Cl)cc3)[nH]2)ccc1F (stereo not given)	none (no result: NR2E3 ag-1, T cell HTS)
O=C1C=CC(=O)c2c(O)c(N3CCN(CCO)CC3)c(Cl)c(O)c21	Myeloid diff MLP inconclusive (no result: NR2E3 ag-1, T cell HTS)
O=C1OC(=O)c2cc([N+](=O)[O-])ccc21	none
CCOC(=O)N1CCN(C(=O)c2ccc3c(=O)n(Cc4ccccc4OC)c(=S)[nH]c3c2)CC1	none
CCCNC(=O)c1ccccc1NC(=O)c1ccccc1N(C)S(=O)(=O)c1ccc(C)cc1	Myeloid diff MLP active, FXN GAA850 act 8.1 (no result: NR2E3 ag-1, T cell HTS) | GAA30 counter inactive | GAA850 confirm 11
CCc1ccc(C(=O)NCC2(c3ccccc3)CCOCC2)o1	FXN GAA850 act 7.8 (no result: NR2E3 ag-1, T cell HTS) | GAA30 counter 95 | GAA850 confirm 25
CC(=O)Nc1sc2c(c1-c1nc3ccccc3s1)CCN(C(C)C)C2	Myeloid diff MLP inconclusive, FXN GAA850 act 34 | GAA30 counter inactive | GAA850 confirm 91
Cc1cccc(-c2ccc3[nH]c4c(c3c2)CCN2C[C@H]3[C@H](C)ON(C)[C@H]3C[C@@H]42)c1	none (no result: NR2E3 ag-1, T cell HTS)
CC1=C([N+](=O)[O-])C(c2cccc(Br)c2)C2=C(N1)c1ccccc1C2=O (stereo not given)	FXN GAA850 act 15 | GAA30 counter inactive | GAA850 confirm 35
CC1(Cc2ccc(Cl)cc2)C(=O)Nc2ccc(S(=O)(=O)NC3CCCCC3)cc21 (stereo not given)	FXN GAA850 act 8.3 (no result: NR2E3 ag-1, T cell HTS) | GAA30 counter inactive | GAA850 confirm inactive
COc1ccc(-n2c(C)cc(C(=O)CCl)c2C)cc1	Myeloid diff MLP inconclusive, FXN GAA850 act 8.0 | GAA30 counter inactive | GAA850 confirm 31
COc1cc2c(cc1OC)-c1cc(NC3CCCCC3)nc(=O)n1CC2	FXN GAA850 act 10 | GAA30 counter inactive | GAA850 confirm 11
COC(=O)c1cccc(NC(=O)/C=C/c2ccc([N+](=O)[O-])cc2)c1	none
CCOC(=O)C1CCC(=O)N1Cc1c[nH]c2ccccc12 (stereo not given)	none (no result: NR2E3 ag-1, T cell HTS, FXN GAA850 act)
COc1ccc(N2C(=O)N3[C@H](c4ccc(Cl)cc4)[C@@H]4C(=O)N(C5CCCCC5)C(=O)[C@@H]4[C@]3(C)C2=O)cc1	FXN GAA850 act 14 | GAA30 counter inactive | GAA850 confirm inactive
COc1ccc(-c2cc(C(F)(F)F)nc(S(=O)(=O)CCCC(=O)Nc3cc(C)on3)n2)cc1OC	FXN GAA850 act 10.3 (no result: NR2E3 ag-1, T cell HTS) | GAA30 counter 57.9 | GAA850 confirm 82.6
O=C(Nc1ccn(C2CCC(CO)O2)c(=O)n1)c1ccccc1 (stereo not given)	none (no result: NR2E3 ag-1, T cell HTS, FXN GAA850 act)
CC(C)Cn1cnc2c(SCc3ccccc3F)nc(N)nc21	FXN GAA850 act 8.9 (no result: NR2E3 ag-1, T cell HTS) | GAA30 counter 94.6 | GAA850 confirm 35.3
COCCCNc1nc2c(-c3ccc(C)cc3)nnn2c2ccccc12	FXN GAA850 act 7.7 | GAA30 counter 92 | GAA850 confirm 39
CN(C)S(=O)(=O)c1cc(NC(=O)CSc2nn(-c3ccc(Cl)cc3)c(=S)s2)ccc1Cl	FXN GAA850 act 11 | GAA30 counter inactive | GAA850 confirm 9.1
N#Cc1ccccc1NC(=O)COC(=O)c1ccc2c(c1)OCCO2	none
CCC(=O)N1CCN(c2ccc(NC(=O)c3ccc([N+](=O)[O-])o3)cc2)CC1	Myeloid diff MLP inconclusive (no result: NR2E3 ag-1, T cell HTS)
CCOc1ccc(C(=O)Oc2cc(C)[nH]c(=O)c2[N+](=O)[O-])cc1OCC	none
O=C(O)C1C2OC(C(Br)C2Br)C1C(=O)O (stereo not given)	none (no result: NR2E3 ag-1, T cell HTS)
CCOC(=O)[C@@H]1[C@H]2COc3ccccc3[C@H]2N2C(=O)N(c3ccc(C(F)(F)F)cc3)C(=O)[C@]12C	none
CCSC1=N/C(=C\c2ccc(C(=O)O)cc2)C(=O)S1	none
O=C(OCc1ccccc1)N1CCC2CC1c1cc(/C=C/CCCSc3ncccn3)ccc12 (stereo not given)	none (no result: NR2E3 ag-1, T cell HTS)
COc1ccc(C(=O)NC(=S)NNC(=O)c2cnccn2)cc1	Myeloid diff MLP inconclusive
CC[C@@]1(C(=O)OC)N[C@H](CN(C)C(=O)Nc2ccc(C)cc2)[C@@H]2C(=O)N(Cc3ccccc3)C(=O)[C@@H]21	FXN GAA850 act 15 (no result: NR2E3 ag-1) | GAA30 counter 42 | GAA850 confirm 14
O=C(NC1CCCCC1)C(C1CC1)n1c(=O)c(-c2cc3ccccc3[nH]2)nc2ccccc21 (stereo not given)	none (no result: NR2E3 ag-1, T cell HTS, FXN GAA850 act, NR2E3 ag-2)
Cc1nn(-c2ccccc2Cl)c(Cl)c1/C=N/Nc1cccc(C(=O)O)c1	FXN GAA850 act 7.8 | GAA30 counter 119 | GAA850 confirm 41
CN(c1ccccc1)c1ccc(/C=C/[N+](=O)[O-])cc1	Myeloid diff MLP inconclusive, FXN GAA850 act 16 | GAA30 counter inactive | GAA850 confirm inactive
COC(=O)[C@H]1[C@H](CCc2ccccc2)NC(=O)N(Cc2ccccc2)[C@@H]1C	none

High-throughput results from PubChem.
